Reference: the EternaBench riboswitch data

Tested on: MS2 coat protein
Experiment: apparent Kd, MS2 coat protein; higher = weaker binding; RNA-MaP array; FMN 200 µM where present
Summary of the method: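 Stalled E. coli RNA polymerase transcribed each design on Illumina sequencing-chip clusters. The clusters were titrated with SNAP-549-labelled MS2 coat protein, starting at 0.7 or 1.5 nM and doubling up to 3 µM, first without ligand and then with constant ligand, in 100 mM Tris-HCl pH 7.5, 80 mM KCl, 4 mM MgCl2, BSA, DTT, yeast tRNA and Tween-20. Green signal was normalised to red-channel RNA signal and to the control-cluster median Fmax. The apparent Kd is the median of filtered binding-curve fits made for each cluster.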

[1] = designed as: OFF switch for flavin mononucleotide, no ligand
[2] = ligand present: flavin mononucleotide, designed as: OFF switch for flavin mononucleotide
[3] = designed as: ON switch for flavin mononucleotide, no ligand
[4] = ligand present: flavin mononucleotide, designed as: ON switch for flavin mononucleotide

Sequence	apparent Kd [1] [nM]	apparent Kd [2] [nM]	apparent Kd [3] [nM]	apparent Kd [4] [nM]
UUUUAACAUGAGGAUCACCCAUGUGAGGAUAUCGAAAUUUAUAUUUAUAUUUAUAUAUCGAGAAGGCACAUUUU	128	127	–	–
ACAUGAUAUGUAGGAUAUCACAUUAAUUGAUUCAUAUUUCAAUAUAGCAUUUGAGAAGGACAUUUACAUGAGGAUCACCCAUGU	9.18	8.64	–	–
GUAGAACAUGAGGAUCACCCAUGUGAAGACGCAUGAGGAUAUGUCCGUACCUAGCAUACGAUAGAAGGCAUGGUAC	–	–	69.2	88.2
CGGCGGAAAGGAUAUGCAUUAAUAUCAAAAUGUGGGCCACGACAUGAGGAUCACCCAUGUAGAAGGUUCAGCCA	16.4	13.3	–	–
CAAUCUCAGAUAGGAUAUAUAGGAUAACUUAAGACCUAACAUGAGGAUCACCCAUGUGAUUAUUCGUAGAAGGAUCAUUGAACC	–	–	205	190
GUAACAUGAGGAUCACCCAUGUAUAGAACACUCAAUAGAUUUGAGGAUAUAGUGGAAUUUACACACUAGAAGGCAGUGGGUGCA	–	–	181	253
UAUAUAUAGUAAGGAUAUGUAUUAAUUUUUUAAACAGAAGGUACUGACAUGAGGAUCACCCAUGUUUUAGUGUGGGCAUGUAGA	78.8	131	–	–
GUGACGAAUGUAGGAUAUGCUGAGGAAUACUCAGCAGAAGGACAUGAGGAUCACCCAUGUACUAAUAGUGAUAAUAAACGUCAC	15.6	77.6	–	–
CACGUCCACACAGGAUAUGCUGGACUUUGUCCAGCAGAAGGGUGACAACAUGAGGAUCACCCAUGUAGGACGUGUAUAUUUAAU	–	–	1040	196
UUGUUAUAUGUAGGAUAUGCAUAUUAUUAUUAUGCAGAAGGACAUGAGGAUCACCCAUGUAUAUUAUUAUUAUAUGUUAUAUAU	23.8	29.8	–	–
CAGGUAGCUACAGGAUAUACACAGCUCAGUAAACUGAGCAAAACAACUACAUGAGGAUCACCCAUGUAGAAGGGUAGCUGCCUG	17	17.1	–	–
AAAGAAGCACUUGGAACCGGACAAUGAGAAGGCCACGCACAUGAGGAUCACCCAUGUAAAGCUAUGGAGGAUAUCAUGAUGGAU	–	–	46.4	6.73
GUAGCUUUCCGAGGAUAUUCAGGGCGUGGAUAUACAUGAGGAUCACCCAUGUGGCGGAAGCCUAGGGAGAAGGCGGGCUGCUUC	–	–	47.7	19
GAGAUGUCAGGAUAUGUGUAAAGAAUAAAACAAAUAACAACACAGAAGGGACAUGAGGAUCACCCAUGUUACUC	24.9	54.6	–	–
AGUUAAUGCACAUGAGGAUCACCCAUGUCACUUUAUAGAAGACAGGAUAUGCAUGCCAUCAAUGUGCAGAAGGGUCAUCACCGA	–	–	81	195
UUAAUUCAUGUAGGAUAUCCGAUGCGAAGCGUUGGAGAAGGACAUGAGGAUCACCCAUGUUCUAGCGUCUGAGUACAGAUGCAA	26.9	88.5	–	–
AUAUAUACAAAGUUACAUGAGGAUCACCCAUGUUUAUUGGGAAGAAGGGUAACAUUAUUAGAUGUAUAGGAUAUUUCACAAUUG	–	–	599	327
AGGGUGGGAGGAUAUCCAAUAUAUGACAUGAGGAUCACCCAUGUUUCCACUCGUACCUCCGGAGAAGGCCCUUCCA	19.9	19.7	–	–
AUCAAGUGAGGAUAUGAUUAUACAACAAACUAACAUCUACAUCAGAAGGCACAUGAGGAUCACCCAUGUUUGUC	18.1	16.6	–	–
AAAAAACAUGAGGAUCACCCAUGUCCUCGGACGUGAGGAUAUGUACAGACUUCGGUCUGUACAGAAGGCAUGUCAA	–	–	408	604
AUCAGCUCGUCAGGAUAUACGUCACUGCUUCGGCAGUGUGGUAAGGUCACAUGAGGAUCACCCAUGUAGAAGGGACGAGCUGAU	8.32	120	–	–

Sequence	apparent Kd [1] [nM]	apparent Kd [2] [nM]	apparent Kd [3] [nM]	apparent Kd [4] [nM]
AAUAAACACACAGGAUAUAGCAUCGUCGGUAUGAACUUAAAGACGACGAUGCUAGAAGGGUGAACACAUGAGGAUCACCCAUGU	–	–	232	39.1
GGAUAGGACAGAGGAUAUACGUGCUAGAGAUACUAGCAAUAUUUCCUCACAUGAGGAUCACCCAUGUAGAAGGCUGUCCUAUCG	6.26	73.7	–	–
AAUAAUUAGUAAGGAUAUACUAGUGAUUAGCUUGUAGAAGGUACAGUCUUAUGUAUAAUAAAUUAACAUGAGGAUCACCCAUGU	–	–	11.6	9.86
GGAUCAAUAGUCCACAUGAGGAUCACCCAUGUAGUAUUUUACAAGGAUAUGGUGGGACUUCGUGGCCAGAAGGUGUAAAGGAUC	–	–	194	99.7
UCUGCCGCCGUGAGGAUAUGCCCGCGAAAACGCGGGCAGAAGGCACAUGAGGAUCACCCAUGUCCCGCGGUUUU	16.1	36.7	–	–
UGCCGAUGAGGAUAUACAUUGAAUUUGAUUCAUGUAAAACUACAUGAGGAUCACCCAUGUAGAAGGCAUUGGCU	16.9	30.4	–	–
GCAUGGAAAGUGAGGAUAUACCACUGGAUACAGUGGUAGAAGGCACAUGAGGAUCACCCAUGUCUCUACCAUGC	13.6	30.8	–	–
AAUUAUUGAUGAGGAUAUUGUGGUGAAACACGACAAGAAGGCAUUAUUCACAUGAGGAUCACCCAUGUGAGCCUGGUGCAUAUA	15.5	13.8	–	–
GGACGCGUAGGAUAUGCAAUCGAAGUCGAGUUUUCUGGUGGACAUGAGGAUCACCCAUGUAGAAGGAUGUAGCA	44.2	33.4	–	–
GUUUCGGGAGGAUAUGCGUGGAUUGUUCUCGUAUGUUGUUUACAUGAGGAUCACCCAUGUAGAAGGUCUGGAGC	170	136	–	–
UGUCCAUAGCAGAAGGACAUAAAUAACCAUGAAAACAUGAGGAUCACCCAUGUAGGAUAUGCUAUGGACUAAGAGCGAAAGCUC	5.38	17.8	–	–
AUCAGCUCAUCAGGAUAUACAUCACUGCUUCGGCAGUGUAUUAAGAUCACAUGAGGAUCACCCAUGUAGAAGGGAUGAGCUGAU	32.7	347	–	–
GUAGUACAUGAGGAUCACCCAUGUGUAGAAGCAUGAGGAUAUGUCAGUCCAUGAAAAACGAUAGAAGGCAUGGUGA	–	–	178	176
GGUUCCAACACAGGAUAUGCUAUCCUUUGGGUAGCAGAAGGGUGAAACAUGAGGAUCACCCAUGUGGAGCCAGGGCGUGAGCCC	–	–	593	63.1
CGAGAUCUUGAGAAGGCAUAAUAUAUAAUACCACAUGUUUACAUGAGGAUCACCCAUGUUUCCUAUGAGGAUAUCAGGAUUUCG	20.9	17.1	–	–
UAAUAUUUAUGAUAUUAUUACAUUAGAAGGCAAGACAUGUGGAUACAUGAGGAUCACCCAUGUAUUGAGGAUAUAGACAUAUAU	15.4	19.2	–	–
AACCUACAUGAGGAUCACCCAUGUAAGGAUAUGGCAUGAUUUGCGUCAGCCCGUUAAGUUAGAAGGUGCGUCGG	14.8	16	–	–
UGUUGUAUUACAGGAUAUCUAUUGUUAUUAUUUAGAGAAGGGUAUUCACAUGAGGAUCACCCAUGUAUAUACGAGGAAGUUGUG	–	–	45.3	45.5
CCGGAAACGGGUAGCCUGACAUGAGGAUCACCCAUGUGAACCGAGGAUAUGGAUCCUAAUUGGAUCCAGAAGGUGGCAGGCUAC	–	–	681	245
AUCAGCUCGUCAGGAUAUACGUCACUGCGUCAGCAGUCUGGUAAGAUCACAUGAGGAUCACCCAUGUAGAAGGGACGAGCUGAU	19.1	288	–	–
GUGCAAUGAGGAUAUACGUAGGUGAACAUCUGUGUGCUCCUACAUGAGGAUCACCCAUGUAGAAGGCAUGUCAC	12.3	22.6	–	–
